Data as given in ChEMBL document CHEMBL4364284, “Design, Synthesis, and Efficacy Testing of Nitroethylene- and 7-Nitrobenzoxadiazol-Based Flavodoxin Inhibitors against Helicobacter pylori Drug-Resistant Clinical Strains and in Helicobacter pylori-Infected Mice” (J Med Chem, 2019).
≈ marks a conversion by molar mass, not a printed value. Calls of active or inactive are those of the source. The calls are words filed in the database; no cut-off is given here.

Legend:
[1] = Toxicity in NMRI mouse infected with Helicobacter pylori SS1 assessed as change in body weight at 1 to 20 mg/100g, po administered daily via gavage for 8 days starting from 1 week post-infection; format: organism-based; details: in vivo
In short: (§1)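 Compound in 5–10% DMSO/olive oil (100 μL) given by daily oral gavage for 8 days from day 8. Body weight and appetite were monitored during treatment; infected controls received vehicle alone.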

[2] = Therapeutic index, ratio of MCC50 for human HeLa cells to MIC for inhibition of flavodoxin in metronidazole-resistant Helicobacter pylori isolate 1 assessed as reduction in bacterial growth; format: toxicity; details: read-out: TI
In short: (§2)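 TI is MCC50/MIC. For MCC50, HeLa cells (30 000/well, DMEM with 10% FBS) were exposed to compound at 25–1000 μM final. Viability by XTT at 450/650 nm; MCC50 is the concentration giving 50% lysis from viability curves. Run twice in triplicate.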

[3] = tested on: Helicobacter pylori; assay: Antibacterial activity against Helicobacter pylori SS1 infected in NMRI mouse assessed as reduction in gastric colonization at 1 to 20 mg/100g, po administered daily via gavage for 8 days starting from 1 week post-infection and measured 8 days post-last dose; format: functional, organism-based
In short: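 Female 6-week-old SPF NMRI mice, seven per condition, infected orogastrically on days 1 and 3 with 100 μL Hp SS1 (5 × 10^8 CFU/mL). From day 8, 100 μL compound in 5–10% DMSO/95–90% olive oil by daily oral gavage for 8 days. Infected controls got vehicle. Killed day 24; stomach homogenates plated 5 days at 37 °C microaerophilic; CFU/g tissue versus control. Mann-Whitney U and unpaired t tests, p ≤ 0.05.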

[4] = Toxicity in NMRI mouse infected with Helicobacter pylori SS1 assessed as change in appetite at 1 to 20 mg/100g, po administered daily via gavage for 8 days starting from 1 week post-infection; format: organism-based; details: in vivo; in short: as §1
[5] = tested on: Escherichia coli; assay: Effect on growth of Escherichia coli DH5[alpha] after 48 hrs by resazurin-dye based microdilution assay; format: organism-based
[6] = Therapeutic index, ratio of MCC50 for human HeLa cells to MIC for inhibition of flavodoxin in metronidazole-resistant Helicobacter pylori isolate 3 assessed as reduction in bacterial growth; format: toxicity; details: read-out: TI; in short: as §2
[7] = Therapeutic index, ratio of MCC50 for human HeLa cells to MIC for inhibition of flavodoxin in clarithromycin/metronidazole-resistant Helicobacter pylori isolate 6 assessed as reduction in bacterial growth; format: toxicity; details: read-out: TI; in short: as §2
[8] = Therapeutic index, ratio of MCC50 for human HeLa cells to MIC for inhibition of flavodoxin in clarithromycin/metronidazole-resistant Helicobacter pylori isolate 4 assessed as reduction in bacterial growth; format: toxicity; details: read-out: TI; in short: as §2
[9] = Therapeutic index, ratio of MCC50 for human HeLa cells to MIC for inhibition of flavodoxin in metronidazole-resistant Helicobacter pylori isolate 2 assessed as reduction in bacterial growth; format: toxicity; details: read-out: TI; in short: as §2
[10] = target: T1, Flavodoxin (Helicobacter pylori (strain ATCC 700392 / 26695) (Campylobacter pylori)) (UniProt O25776); assay: Binding affinity to Helicobacter pylori flavodoxin by thermal upshift assay
T1 sequence (whole entry): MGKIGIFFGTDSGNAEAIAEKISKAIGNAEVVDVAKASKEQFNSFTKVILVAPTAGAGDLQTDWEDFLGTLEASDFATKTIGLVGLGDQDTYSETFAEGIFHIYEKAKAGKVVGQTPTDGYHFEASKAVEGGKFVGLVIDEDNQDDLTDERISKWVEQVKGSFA

[11] = Cytotoxicity against human HeLa cells assessed as reduction in cell viability by XTT assay; format: cell-based; details: read-out: MCC50
In short: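 HeLa cells grown in DMEM with 10% FBS, penicillin and streptomycin at 37 °C, 5% CO2; 30 000 cells/well. XTT viability read at 450 and 650 nm. MCC50 (50% lysis) came from viability-versus-concentration curves. Two experiments, each in triplicate.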

[12] = target: T1, Flavodoxin (Helicobacter pylori (strain ATCC 700392 / 26695) (Campylobacter pylori)); assay: Inhibition of flavodoxin in Helicobacter pylori ATCC 700392 26695 assessed as reduction in bacterial growth measured after 48 hrs by resazurin staining-based microdilution method; details: Helicobacter pylori 26695
In short: (§3)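 Broth microdilution in brain heart infusion with 4% FBS. Inoculum diluted to OD600 0.01. Two-fold dilutions from a DMSO stock cover 64–0.031 μg/mL, with DMSO ≤1% v/v. Incubated 48 h at 37 °C under microaerophilic conditions. MIC is the lowest concentration giving complete growth inhibition, read by resazurin colour change and confirmed by spotting on blood agar. Run twice in triplicate.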

[13] = target: T1, Flavodoxin (Helicobacter pylori (strain ATCC 700392 / 26695) (Campylobacter pylori)); assay: Inhibition of flavodoxin in Helicobacter pylori SS1 assessed as reduction in bacterial growth measured after 48 hrs by resazurin staining-based microdilution method; in short: as §3
[14] = target: T1, Flavodoxin (Helicobacter pylori (strain ATCC 700392 / 26695) (Campylobacter pylori)); assay: Inhibition of flavodoxin in Mnz-resistant Helicobacter pylori NCTC 11637 ATCC 43504 assessed as reduction in bacterial growth measured after 48 hrs by resazurin staining-based microdilution method; details: Helicobacter pylori NCTC 11637 = CCUG 17874 = ATCC 43504; in short: as §3
[15] = tested on: Helicobacter pylori; assay: Antibacterial activity against Helicobacter pylori SS1 infected in NMRI mouse assessed as bacterial eradication at 10 mg/100g, po administered daily via gavage for 8 days starting from 1 week post-infection and measured 8 days post-last dose relative to control; format: functional
In short: (§4)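 From day 8, 100 μL compound in 5–10% DMSO/95–90% olive oil by daily oral gavage for 8 days. Infected controls got vehicle. Killed day 24; stomach homogenates plated 5 days at 37 °C microaerophilic; CFU/g tissue versus control. Mann-Whitney U and unpaired t tests, p ≤ 0.05.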

[16] = Therapeutic index, ratio of MCC50 for human HeLa cells to MIC for inhibition of flavodoxin in Helicobacter pylori ATCC 700392 26695 assessed as reduction in bacterial growth; format: toxicity; details: HeLa cells versus Helicobacter pylori ATCC 700392 26695, read-out: TI; in short: as §2
[17] = Therapeutic index, ratio of MCC50 for human HeLa cells to MIC for inhibition of flavodoxin in Helicobacter pylori SS1 assessed as reduction in bacterial growth; format: toxicity; details: HeLa cells versus Helicobacter pylori SS1, read-out: TI; in short: as §2
[18] = Toxicity in NMRI mouse assessed as change in body weight at 1 to 20 mg/100g, po administered daily via gavage for 8 days; format: organism-based; details: in vivo, 192 h
[19] = tested on: Staphylococcus aureus; assay: Effect on growth of Staphylococcus aureus ATCC 1228 after 48 hrs by resazurin-dye based microdilution assay; format: organism-based
[20] = Therapeutic index, ratio of MCC50 for human HeLa cells to MIC for inhibition of flavodoxin in Mnz-resistant Helicobacter pylori NCTC 11637 ATCC 43504 assessed as reduction in bacterial growth; format: toxicity; details: read-out: TI; in short: as §2
[21] = Stability of the compound in DMSO-d6 at pH 1 incubated for 19 hrs under shaking condition by 1H-NMR analysis; format: physicochemical; details: pH 1, 19 h
[22] = tested on: Helicobacter pylori; assay: Antibacterial activity against Helicobacter pylori SS1 infected in NMRI mouse assessed as bacterial eradication at 20 mg/100g, po administered daily via gavage for 8 days starting from 1 week post-infection and measured 8 days post-last dose relative to control; format: functional; in short: as §4
[23] = Therapeutic index, ratio of MCC50 for human HeLa cells to MIC for inhibition of flavodoxin in rifampicin-resistant Helicobacter pylori isolate 5 assessed as reduction in bacterial growth; format: toxicity; details: read-out: TI; in short: as §2
[24] = target: T1, Flavodoxin (Helicobacter pylori (strain ATCC 700392 / 26695) (Campylobacter pylori)); assay: Binding affinity to Helicobacter pylori flavodoxin by isothermal titration calorimetric method
[25] = tested on: Helicobacter pylori; assay: Antibacterial activity against Helicobacter pylori SS1 infected in NMRI mouse assessed as reduction in gastric colonization at 1 mg/100g, po administered daily via gavage for 8 days starting from 1 week post-infection and measured 8 days post-last dose; format: functional, organism-based
In short: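 Female 6-week-old SPF NMRI mice, 7 per condition, infected orogastrically on days 1 and 3 with 100 μL Hp SS1 (5 × 10^8 CFU/mL). From day 8, compound given daily by oral gavage for 8 days in 100 μL of 5–10% DMSO/95–90% olive oil. Sacrificed day 24; stomach homogenate CFU/g counted after 5 days microaerophilic culture at 37 °C. Infected vehicle-treated controls; Mann-Whitney U and unpaired t tests, p ≤ 0.05.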

[26] = Toxicity in specific-pathogen-free C57BL/6J mouse assessed as histopathological changes in stomach by measuring hyperplasia at 20 to 40 mg/100g, […] hematoxylin-eosin staining based assay; format: organism-based; details: in vivo, po, 192 h
[27] = Toxicity in NMRI mouse infected with Helicobacter pylori SS1 assessed as change in body weight at 0.1 to 10 mg/100g, po administered daily via gavage for 8 days starting from 1 week post-infection; format: organism-based; details: in vivo
[28] = Toxicity in specific-pathogen-free C57BL/6J mouse assessed as histopathological changes in heart at 10 to 40 mg/100g, po administered daily via gavage for 8 days hematoxylin-eosin staining based assay; format: organism-based; details: in vivo, 192 h
In short: (§5)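 Controls received olive oil with 5% DMSO. Blood by cardiac puncture was analysed for biochemistry on an automatic analyser. Heart, stomach, liver, lung and kidney sections were H&E-stained for histopathology.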

[29] = Toxicity in specific-pathogen-free C57BL/6J mouse assessed as hair loss at 40 mg/100g, po administered daily via gavage for 8 days; format: organism-based; details: in vivo, 192 h
[30] = Toxicity in specific-pathogen-free C57BL/6J mouse assessed as change in biochemical parameters at 10 to 40 mg/100g, po administered daily via gavage for 8 days; format: organism-based; details: in vivo, 192 h; in short: as §5
[31] = Toxicity in specific-pathogen-free C57BL/6J mouse assessed as histopathological changes in stomach by measuring inflammation at 20 to 40 mg/100g, po […] hematoxylin-eosin staining based assay; format: organism-based; details: in vivo, 192 h
[32] = Toxicity in specific-pathogen-free C57BL/6J mouse assessed as histopathological changes in lung at 10 to 40 mg/100g, po administered daily via gavage for 8 days hematoxylin-eosin staining based assay; format: organism-based; details: in vivo, 192 h; in short: as §5
[33] = Toxicity in specific-pathogen-free C57BL/6J mouse assessed as histopathological changes in kidney at 10 to 40 mg/100g, po administered daily via gavage for 8 days hematoxylin-eosin staining based assay; format: organism-based; details: in vivo, 192 h; in short: as §5
[34] = Toxicity in specific-pathogen-free C57BL/6J mouse assessed as histopathological changes in liver at 10 to 40 mg/100g, po administered daily via gavage for 8 days hematoxylin-eosin staining based assay; format: organism-based; details: in vivo, 192 h; in short: as §5
[35] = Toxicity in specific-pathogen-free C57BL/6J mouse assessed as histopathological changes in stomach by measuring necrosis of epithelium at 20 to 40 mg/100g, po […] hematoxylin-eosin staining based assay; format: organism-based; details: in vivo, 192 h
[36] = Toxicity in NMRI mouse infected with Helicobacter pylori SS1 assessed as change in appetite at 0.1 to 10 mg/100g, po administered daily via gavage for 8 days starting from 1 week post-infection; format: organism-based; details: in vivo
[37] = Toxicity in NMRI mouse assessed as change in body weight at 0.1 to 10 mg/100g, po administered daily via gavage for 8 days; format: organism-based; details: in vivo, 192 h
[38] = Toxicity in specific-pathogen-free C57BL/6J mouse assessed as weight loss at 40 mg/100g, po administered daily via gavage for 8 days; format: organism-based; details: in vivo, 192 h

COc1ccc(C[S+]([O-])c2ccc(N)c3nonc23)cc1 (centres undefined)
Activity [1]: Non-Toxic | selectivity ratio [2]: 9.5 | Activity [3]: Active | Activity [4]: Non-Toxic | Activity [5]: Non-Toxic | selectivity ratio [6]: 9.5 | selectivity ratio [7]: 9.5 | selectivity ratio [8]: 9.5 | selectivity ratio [9]: 9.5 | Activity [10]: Active | CC50 [11]: > 1000 µM | MIC [12]: 26 µM (≈ 7.89 µg/mL) | MIC [13]: 105 µM (≈ 31.9 µg/mL) | MIC [14]: 53 µM (≈ 16.1 µg/mL) | Activity [15]: 5% | selectivity ratio [16]: > 39 | selectivity ratio [17]: > 9.5 | Activity [18]: Non-Toxic | Activity [19]: Non-Toxic | selectivity ratio [20]: > 19 | Stability [21]: Stable | Activity [22]: 60% | selectivity ratio [23]: 9.5 | Activity [24]: Active

O=[N+]([O-])/C=C/c1c(F)cc(Cl)cc1F
Activity [25]: Active | Activity [26]: Toxic | Activity [27]: Non-Toxic | Activity [5]: Non-Toxic | Activity [28]: Non-Toxic | Activity [10]: Active | CC50 [11]: 36 µM | Activity [29]: Toxic | MIC [12]: 2.3 µM (≈ 0.505 µg/mL) | MIC [13]: 2.3 µM (≈ 0.505 µg/mL) | MIC [14]: 2.3 µM (≈ 0.505 µg/mL) | Activity [30]: Non-Toxic | selectivity ratio [16]: 16 | Activity [31]: Toxic | Activity [32]: Non-Toxic | selectivity ratio [17]: 16 | Activity [33]: Non-Toxic | Activity [19]: Non-Toxic | selectivity ratio [20]: 16 | Activity [34]: Non-Toxic | Activity [35]: Toxic | Activity [36]: Non-Toxic | Activity [37]: Non-Toxic | Activity [24]: Active | Activity [38]: > 20%
